# Data taken from ChEMBL document CHEMBL1275462 (Antimicrob Agents Chemother, 2008).
# The source made the active and inactive calls. The calls are words filed in the database; no cut-off is given here.
# Columns and labels:
# [1] = system: Staphylococcus aureus; experiment: Antimicrobial activity against methicillin-resistant Staphylococcus aureus HAR22 by Etest; format: functional
# Method in brief: (§1)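 Etest (manufacturer's method) and population analysis: overnight cultures serially diluted and plated on TSA with increasing oxacillin or BPR, CFU counted after 48 h at 37°C. Colonies from subpopulations growing at high oxacillin or BPR were picked, restreaked on antibiotic-free TSA for three passages, then retested by population analysis.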
# [2] = system: Staphylococcus aureus; experiment: Antimicrobial activity against methicillin-resistant Staphylococcus aureus HDE288 assessed as concentration required for bacterial subpopulation growth; format: functional; method in brief: as §1
# [3] = system: Staphylococcus aureus; experiment: Antimicrobial activity against vancomycin-intermediate Staphylococcus aureus Mu50 by Etest; format: functional
# Method in brief: (§2)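 Etest and population analysis: overnight cultures plated on TSA with increasing vancomycin, oxacillin or BPR, CFU counted after 48 h at 37°C. For VRSA strains, vancomycin plates also run with constant 1 µg/ml BPR. Vancomycin Etest read after overnight 37°C incubation on TSA with or without 1 µg/ml BPR.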
# [4] = system: Staphylococcus aureus; experiment: Effect on cell wall composition of Staphylococcus aureus COL at 0.4 ug/ml after 100 mins by HPLC method; format: functional, organism-based
# Method in brief: (§3)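 Strain COL was grown in 1-liter cultures at 37°C to OD620 0.4, with or without drug at 0.4 µg/ml in the medium. Peptidoglycan was then purified and analysed by HPLC elution profile.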
# [5] = system: Staphylococcus aureus; experiment: Antimicrobial activity against methicillin-resistant Staphylococcus aureus USA300 by Etest; format: functional; method in brief: as §1
# [6] = system: Staphylococcus aureus; experiment: Antimicrobial activity against methicillin-resistant Staphylococcus aureus BK2464 assessed as concentration required for minimum inhibition of oxacillin-resistant subpopulation growth by Etest; format: functional; method in brief: as §1
# [7] = molecular target: T1, MecA (Staphylococcus aureus, UniProt Q7DHH4); experiment: Inhibition of methicillin-resistant Staphylococcus aureus COL PBP2a by competitive assay; design: species or system Staphylococcus aureus subsp. aureus COL
# T1 sequence (Q7DHH4 whole entry): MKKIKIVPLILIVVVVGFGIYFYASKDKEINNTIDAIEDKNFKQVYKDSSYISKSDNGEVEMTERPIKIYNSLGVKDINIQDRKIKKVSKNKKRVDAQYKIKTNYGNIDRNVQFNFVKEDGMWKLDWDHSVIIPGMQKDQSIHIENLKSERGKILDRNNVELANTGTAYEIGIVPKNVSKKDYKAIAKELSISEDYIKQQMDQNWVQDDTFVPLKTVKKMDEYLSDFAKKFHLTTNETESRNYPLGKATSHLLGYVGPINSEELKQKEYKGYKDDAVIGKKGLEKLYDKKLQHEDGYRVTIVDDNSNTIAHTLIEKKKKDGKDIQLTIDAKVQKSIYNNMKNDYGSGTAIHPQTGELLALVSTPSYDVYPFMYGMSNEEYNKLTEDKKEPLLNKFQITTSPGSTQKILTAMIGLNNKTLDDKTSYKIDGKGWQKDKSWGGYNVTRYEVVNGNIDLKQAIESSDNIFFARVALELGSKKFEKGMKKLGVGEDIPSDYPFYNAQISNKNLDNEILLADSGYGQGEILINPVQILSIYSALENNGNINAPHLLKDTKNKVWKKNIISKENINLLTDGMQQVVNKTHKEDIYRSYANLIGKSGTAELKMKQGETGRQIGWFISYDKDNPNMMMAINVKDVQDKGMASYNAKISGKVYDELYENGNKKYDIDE
# Method in brief: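 Purified soluble PBP 2A (mecA expressed in E. coli, 97% pure) at 0.8 µM, preincubated with drug 30 min at 30°C. Then 20 µM Bocillin FL added for 10 min at 37°C, quenched with SDS-PAGE buffer and boiled. Drug range 0.5–20 µM; for IC50, BPR 0.5–200 µM or oxacillin 5–6,000 µM. Curve fitting.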
# [8] = system: Staphylococcus aureus; experiment: Antimicrobial activity against methicillin-resistant Staphylococcus aureus HPV107 by Etest; format: functional; method in brief: as §1
# [9] = system: Staphylococcus aureus; experiment: Antimicrobial activity against methicillin-resistant Staphylococcus aureus HPV107 assessed as concentration required for minimum inhibition of BRP-resistant subpopulation growth by Etest; format: functional; method in brief: as §1
# [10] = system: Staphylococcus aureus; experiment: Antimicrobial activity against vancomycin-intermediate Staphylococcus aureus JH9 obtained from bacteremic patient by Etest; format: functional; method in brief: as §2
# [11] = system: Staphylococcus aureus; experiment: Antimicrobial activity against methicillin-resistant Staphylococcus aureus E2125 by Etest; format: functional; method in brief: as §1
# [12] = system: Staphylococcus aureus; experiment: Antimicrobial activity against methicillin-resistant Staphylococcus aureus COL assessed as concentration required for minimum inhibition of BRP-resistant subpopulation growth; format: functional; method in brief: as §1
# [13] = system: Staphylococcus aureus; experiment: Antimicrobial activity against methicillin-resistant Staphylococcus aureus BK2464 assessed as concentration required for bacterial subpopulation growth; format: functional; method in brief: as §1
# [14] = system: Staphylococcus aureus; experiment: Effect on cell wall composition of Staphylococcus aureus COL at 0.4 ug/ml by HPLC method; format: functional, organism-based; method in brief: as §3
# [15] = system: Staphylococcus aureus; experiment: Antimicrobial activity against methicillin-resistant Staphylococcus aureus HU25 by Etest; format: functional; method in brief: as §1
# [16] = system: Staphylococcus aureus; experiment: Antimicrobial activity against methicillin-resistant Staphylococcus aureus HAR24 assessed as concentration required for minimum inhibition of oxacillin-resistant subpopulation growth by Etest; format: functional; method in brief: as §1
# [17] = system: Staphylococcus aureus; experiment: Antimicrobial activity against methicillin-resistant Staphylococcus aureus BK2464 by Etest; format: functional; method in brief: as §1
# [18] = system: Staphylococcus aureus; experiment: Displacement of benzyl-[14C]penicillin from Staphylococcus aureus PBP2 RU130 mutant by in vitro competitive assay; details: COL
# Method in brief: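 Membranes from PBP 2 insertional mutant RU130 (Tn551 in transpeptidase domain), late exponential phase, 150 µg protein, preincubated with increasing oxacillin or BPR 10 min at 30°C. Then labelled with 20 µg/ml benzyl[14C]penicillin 10 min at 37°C and stopped with excess unlabelled penicillin in SDS. SDS-PAGE with phosphor screen exposure for 2 weeks.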
# [19] = system: Staphylococcus aureus; experiment: Antimicrobial activity against methicillin-resistant Staphylococcus aureus HU25 assessed as concentration required for minimum inhibition of BRP-resistant subpopulation growth; format: functional; method in brief: as §1
# [20] = system: Staphylococcus aureus; experiment: Antimicrobial activity against methicillin-resistant Staphylococcus aureus E2125 assessed as concentration required for bacterial subpopulation growth; format: functional; method in brief: as §1
# [21] = system: Staphylococcus aureus; experiment: Antimicrobial activity against methicillin-resistant Staphylococcus aureus HPV107 assessed as concentration required for minimum inhibition of oxacillin-resistant subpopulation growth by Etest; format: functional; method in brief: as §1
# [22] = system: Staphylococcus aureus; experiment: Antimicrobial activity against methicillin-resistant Staphylococcus aureus BK2529 assessed as concentration required for bacterial subpopulation growth; format: functional; method in brief: as §1
# [23] = system: Staphylococcus aureus; experiment: Antimicrobial activity against methicillin-resistant Staphylococcus aureus BK2464 assessed as concentration required for minimum inhibition of BRP-resistant subpopulation growth by Etest; format: functional; method in brief: as §1
# [24] = system: Staphylococcus aureus; experiment: Antimicrobial activity against methicillin-resistant Staphylococcus aureus HDE288 by Etest; format: functional; method in brief: as §1
smiles,measurement,setting,value
Nc1nc(/C(=N/O)C(=O)N[C@@H]2C(=O)N3C(C(=O)O)=C(/C=C4\CCN([C@@H]5CCNC5)C4=O)CS[C@H]23)ns1 [CEFTOBIPROLE],MIC,[1],0.8 µg/mL
same,Activity,[2],3 µg/mL
same,MIC,[3],3 µg/mL
same,Activity,[4],inactive
same,MIC,[5],1.5 µg/mL
same,Activity,[6],1.5 µg/mL
same,IC50,[7],3.2 µM
same,MIC,[8],0.8 µg/mL
same,Activity,[9],0.8 µg/mL
same,MIC,[10],0.8 µg/mL
same,MIC,[11],0.8 µg/mL
same,Activity,[12],3 µg/mL
same,Activity,[13],1.5 µg/mL
same,Activity,[14],Active
same,MIC,[15],3 µg/mL
same,Activity,[16],1.5 µg/mL
same,MIC,[17],1.5 µg/mL
same,Activity,[18],Active
same,Activity,[19],3 µg/mL
same,Activity,[20],6 µg/mL
same,Activity,[21],0.8 µg/mL
same,Activity,[22],3 µg/mL
same,Activity,[23],3 µg/mL
same,MIC,[24],0.8 µg/mL
